Peptide text beside a SMILES is read from it.
Experiments:
[1] = molecular target: APOBEC3G (A3G), wild type, C-terminal His6 tag (human) (UniProt Q9HC16)
[2] = molecular target: A3G (Homo sapiens, UniProt Q9HC16); assay: Inhibition of deamination activity of purified A3G; format: biochemical
[3] = tested on: SupT1 cells; assay: Alkaline comet assay in SupT1 cells; format: cell-based; details: no radiation; Tail DNA % and Olive Tail Moment
Procedure, shortened: (§1)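 Alkaline comet assay. One day after culturing, cells were pre-treated or not with peptides for 2 h, then γ-irradiated (4 Gy) or mock-irradiated. Cells were embedded in low-melting agarose. Lysis was 2 h in ice-cold 2.5 M NaCl, 100 mM EDTA, 10 mM Tris pH 10, 1% Triton X-100 and 10% DMSO. DNA was unwound 20 min at 4°C in NaOH/EDTA pH 13 and electrophoresed 45 V, 20 min. Slides were neutralised and stained with ethidium bromide. Tail DNA % and Olive tail moment were scored from random fields.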

[4] = tested on: H9 cells; assay: Alkaline comet assay in H9 cells; format: cell-based; details: no radiation; Tail DNA % and Olive Tail Moment
Procedure, shortened: as §1

[5] = molecular target: APOBEC3G (A3G), wild type, C-terminal His6 tag (human, UniProt Q9HC16 1-384); assay: cell-based or functional assay
Sequence of APOBEC3G (A3G), wild type, C-terminal His6 tag (Q9HC16 whole entry): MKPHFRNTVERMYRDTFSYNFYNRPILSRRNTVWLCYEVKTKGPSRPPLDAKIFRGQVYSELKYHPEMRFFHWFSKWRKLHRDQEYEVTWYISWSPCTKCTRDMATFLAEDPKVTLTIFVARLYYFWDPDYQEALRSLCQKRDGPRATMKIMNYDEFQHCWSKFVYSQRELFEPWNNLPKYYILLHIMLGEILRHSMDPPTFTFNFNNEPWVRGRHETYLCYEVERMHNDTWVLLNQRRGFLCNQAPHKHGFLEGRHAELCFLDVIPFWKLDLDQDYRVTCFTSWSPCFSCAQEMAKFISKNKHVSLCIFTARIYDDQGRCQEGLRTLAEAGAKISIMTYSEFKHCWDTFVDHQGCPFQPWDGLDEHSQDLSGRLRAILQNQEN

Sequence of A3G (Q9HC16 whole entry): as above
Sequence of APOBEC3G (A3G), wild type, C-terminal His6 tag (human) (Q9HC16 whole entry): as above

Molecule | IC50 of inhibition of ssDNA deamination by purified A3G [1] [µM] | IC50 [2] [µM] | other results
Vif105-119 (peptide) | 0.1 |  | 
CSCC[C@H](NC(=O)[C@H](C)NC(=O)[C@H](C)NC(=O)[C@H](C)NC(=O)[C@@H](N)C(C)C)C(=O)N[C@@H](Cc1ccc(O)cc1)C(=O)N[C@H](C(=O)N[C@@H](CO)C(=O)NCC(=O)N[C@@H](CCCCN)C(=O)N[C@@H](C)C(=O)N[C@@H](CCCNC(=N)N)C(=O)NCC(=O)N[C@@H](Cc1c[nH]c2ccccc12)C(=O)N[C@@H](Cc1ccccc1)C(=O)O)C(C)C [Vif 25-39 (26AAA28)] (H-VAAAMYVSGKARGWF-OH) |  | 10 | 
Vif25-36 (peptide) | 50 |  | 
Vif 25-39 (27AA28) (peptide) | 4.5 |  | 
CSCC[C@H](NC(=O)[C@H](Cc1c[nH]cn1)NC(=O)[C@H](Cc1c[nH]cn1)NC(=O)[C@H](CCCCN)NC(=O)[C@@H](N)C(C)C)C(=O)N[C@@H](Cc1ccc(O)cc1)C(=O)N[C@H](C(=O)N[C@@H](CO)C(=O)NCC(=O)N[C@@H](CCCCN)C(=O)N[C@@H](C)C(=O)N[C@@H](CCCNC(=N)N)C(=O)NCC(=O)N[C@@H](Cc1c[nH]c2ccccc12)C(=O)N[C@@H](Cc1ccccc1)C(=O)O)C(C)C [Vif25-39] |  | 0.6 | DNA damage in non-irradiated SupT1 cells (comet assay) [3]: did not induce any damage; DNA damage in non-irradiated H9 cells (comet assay) [4]: did not induce any damage
CC(C)C[C@H](NC(=O)[C@H](Cc1ccc(O)cc1)NC(=O)[C@@H](NC(=O)[C@H](CCC(=O)O)NC(=O)[C@H](Cc1cnc[nH]1)NC(=O)[C@H](CCCNC(=N)N)NC(=O)CNC(=O)[C@H](CCCNC(=N)N)NC(=O)[C@@H](NC(=O)[C@@H](N)Cc1c[nH]c2ccccc12)C(C)C)[C@@H](C)O)C(=O)N[C@@H](CS)C(=O)N[C@@H](Cc1ccc(O)cc1)C(=O)N[C@@H](CCC(=O)O)C(=O)N[C@H](C(=O)N[C@@H](CCC(=O)O)C(=O)O)C(C)C [Peptide A3G211-225] (H-WVRGRHETYLCYEVE-OH) |  | 10 | 
CSCC[C@H](NC(=O)[C@H](Cc1c[nH]cn1)NC(=O)[C@H](Cc1c[nH]cn1)NC(=O)[C@H](CCCCN)NC(=O)[C@@H](N)C(C)C)C(=O)N[C@@H](Cc1ccc(O)cc1)C(=O)N[C@H](C(=O)N[C@@H](CO)C(=O)NCC(=O)N[C@@H](CCCCN)C(=O)N[C@@H](C)C(=O)N[C@@H](CCCNC(=N)N)C(=O)O)C(C)C [Vif25-36] |  | 50 | 
CC[C@H](C)[C@H](N)C(=O)N[C@@H](Cc1c[nH]cn1)C(=O)N[C@@H](CC(C)C)C(=O)N[C@@H](Cc1ccc(O)cc1)C(=O)N[C@@H](Cc1ccc(O)cc1)C(=O)N[C@@H](Cc1ccccc1)C(=O)N[C@@H](CC(=O)O)C(=O)N[C@@H](CS)C(=O)N[C@@H](Cc1ccccc1)C(=O)O [Vif107-115] (H-IHLYYFDCF-OH) |  |  | DNA damage in non-irradiated SupT1 cells (comet assay) [3]: did not induce any damage; Ki [2]: ~1.71 µM; DNA damage in non-irradiated H9 cells (comet assay) [4]: did not induce any damage
Vif26-39 (peptide) | 80 |  | 
CSCC[C@H](NC(=O)[C@H](C)NC(=O)[C@H](C)NC(=O)[C@H](CCCCN)NC(=O)[C@@H](N)C(C)C)C(=O)N[C@@H](Cc1ccc(O)cc1)C(=O)N[C@H](C(=O)N[C@@H](CO)C(=O)NCC(=O)N[C@@H](CCCCN)C(=O)N[C@@H](C)C(=O)N[C@@H](CCCNC(=N)N)C(=O)NCC(=O)N[C@@H](Cc1c[nH]c2ccccc12)C(=O)N[C@@H](Cc1ccccc1)C(=O)O)C(C)C [Vif 25-39 (27AA28)] (H-VKAAMYVSGKARGWF-OH) |  | 4.5 | 
CC(C)C[C@H](NC(=O)[C@@H](N)CCCNC(=N)N)C(=O)N[C@@H](Cc1ccc(O)cc1)C(=O)N[C@@H](Cc1ccc(O)cc1)C(=O)N[C@@H](Cc1ccccc1)C(=O)N[C@@H](Cc1c[nH]c2ccccc12)C(=O)N[C@@H](CC(=O)O)C(=O)O [Peptide A3F305-311] (H-RLYYFWD-OH) |  | 1 | DNA damage in non-irradiated SupT1 cells (comet assay) [3]: did not induce breaks; DNA damage in non-irradiated H9 cells (comet assay) [4]: did not induce breaks
CSCC[C@H](NC(=O)[C@@H](N)CCCNC(=N)N)C(=O)N[C@@H](Cc1c[nH]cn1)C(=O)N[C@@H](CC(N)=O)C(=O)N[C@@H](CC(=O)O)C(=O)N[C@H](C(=O)N[C@@H](Cc1c[nH]c2ccccc12)C(=O)N[C@H](C(=O)N[C@@H](CC(C)C)C(=O)N[C@@H](CC(C)C)C(=O)N[C@@H](CC(N)=O)C(=O)N[C@@H](CCC(N)=O)C(=O)N[C@@H](CCCNC(=N)N)C(=O)N[C@@H](CCCNC(=N)N)C(=O)NCC(=O)O)C(C)C)[C@@H](C)O [Peptide A3G226-240] (H-RMHNDTWVLLNQRRG-OH) |  | 60 | 
CC(C)C[C@H](NC(=O)[C@H](CCCNC(=N)N)NC(=O)[C@H](C)N)C(=O)N[C@@H](Cc1ccc(O)cc1)C(=O)N[C@@H](Cc1ccc(O)cc1)C(=O)N[C@@H](Cc1ccccc1)C(=O)N[C@@H](Cc1c[nH]c2ccccc12)C(=O)N[C@@H](CC(=O)O)C(=O)N[C@H](C(=O)O)[C@@H](C)O [Peptide A3F304-312] (H-ARLYYFWDT-OH) |  | 8 | DNA damage in non-irradiated SupT1 cells (comet assay) [3]: did not induce breaks; DNA damage in non-irradiated H9 cells (comet assay) [4]: did not induce breaks
Vif25-39 (peptide) | 0.6 |  | 
Vif 25-39 (26A) (peptide) | 8 |  | 
Vif 25-39 (26AAA28) (peptide) | 10 |  | 
CSCC[C@H](NC(=O)[C@H](Cc1c[nH]cn1)NC(=O)[C@H](Cc1c[nH]cn1)NC(=O)[C@H](C)NC(=O)[C@@H](N)C(C)C)C(=O)N[C@@H](Cc1ccc(O)cc1)C(=O)N[C@H](C(=O)N[C@@H](CO)C(=O)NCC(=O)N[C@@H](CCCCN)C(=O)N[C@@H](C)C(=O)N[C@@H](CCCNC(=N)N)C(=O)NCC(=O)N[C@@H](Cc1c[nH]c2ccccc12)C(=O)N[C@@H](Cc1ccccc1)C(=O)O)C(C)C [Vif 25-39 (26A)] |  | 8 | 
IHLYYFDCF [Vif107-115] |  |  | IC50 of inhibition of ssDNA deamination by purified A3G [5]: 0.1 µM
ARLYYFWDT [A3F304-312] | 8 |  | 
RLYYFWD [A3F305-311] | 1 |  | 
WVRGRHETYLCYEVE [A3G211-225] | 10 |  | 
RMHNDTWVLLNQRRG [A3G226-240] | 60 |  | 

Reference: paper PMC4712096 (The FEBS journal, 2015)
